Assay results pooled from the literature.
Lines come from different studies, so protocols differ.
Cell line: DU-145
Observed: cell growth or viability

| Structure (SMILES) | method | time | IC50 [µM] |
| --- | --- | --- | --- |
| Cc1cccc2c(C(c3ccc(/C=C/C(=O)O)s3)c3c[nH]c4c(C)cccc34)c[nH]c12 | MTT | 48 h | 64 |
| C[C@@H]1C[C@@H](c2ccc(Br)cc2)c2c(cc3ccccn23)C(=O)O1 (racemic) | resazurin | 72 h | 46.6 |
| CC(C)C[C@H](NC(=O)[C@H](Cc1ccccc1)NC(=O)c1cnccn1)B(O)O | ATP luminescence | – | 0.017 |
| C[C@H]1[C@@H](O)O[C@@H]2O[C@@]3(C)CC[C@H]4[C@H](C)CC[C@@H]1[C@@]24OO3 | CCK-8 | 48 h | > 50 |
| COC1=CC(=O)N(C(=O)[C@@H](CCC(Cl)(Cl)Cl)NC(=O)C(C)(C)C)[C@@H]1CCC(Cl)Cl | resazurin | 72 h | > 35 |
| CC(C)n1cc(C(c2ccc(/C=C/C(=O)O)s2)c2cn(C(C)C)c3ccccc23)c2ccccc21 | MTT | 48 h | 52 |
| COc1cc([C@H]2C[C@@H](C)OC(=O)c3cc4ccccn4c32)cc(OC)c1OC (racemic) | resazurin | 72 h | 36.9 |
| COc1cc(C2Oc3cc([C@H]4Oc5cc(O)cc(O)c5C(=O)[C@@H]4O)ccc3OC2CO)ccc1O (stereo partly shown) | CCK-8 | 72 h | 21.9 |
| Oc1ccc(C(c2c[nH]c3ccccc23)c2c[nH]c3ccccc23)cc1 | MTT | 48 h | 48 |
| C[C@@H]1C[C@@H](c2ccc3c(c2)OCO3)c2c(cc3ccccn23)C(=O)O1 (racemic) | resazurin | 72 h | 35.7 |
| O=C1NC(c2ccccc2)(c2ccccc2)C(=O)N1Cc1cn(-c2c3ccccc3nc3ccccc23)nn1 | MTT | – | 79.3 |
| Cc1ccc(S(=O)(=O)OCC(=O)Nc2ccc(C(=O)O)c(O)c2)cc1 | – | – | 75 |
| C[C@@H]1C[C@H](c2cccc(F)c2)c2c(cc3ccccn23)C(=O)O1 (racemic) | resazurin | 72 h | > 100 |
| Cc1cc(=O)[nH]c(=O)n1Cc1cn(-c2c3ccccc3nc3ccccc23)nn1 | MTT | – | 26.1 |
| COc1cc(C(=O)c2csc(-c3ccccc3)n2)cc(OC)c1OC | SRB | 96 h | 0.071 |
| O=C(O)c1ccc(C(c2c[nH]c3ccccc23)c2c[nH]c3ccccc23)cc1 | MTT | 48 h | > 100 |
| C[C@@H]1C[C@H](c2cccc(Cl)c2)c2c(cc3ccccn23)C(=O)O1 (racemic) | resazurin | 72 h | 54.7 |
| Cn1cc(C(c2ccc(C(=O)O)cc2)c2cn(C)c3ccccc23)c2ccccc21 | MTT | 48 h | > 100 |
| COc1cccc([C@@H]2C[C@@H](C)OC(=O)c3cc4ccccn4c32)c1 (racemic) | resazurin | 72 h | > 100 |
| O=C(O)C(c1c[nH]c2ccccc12)c1c[nH]c2ccccc12 | MTT | 48 h | > 100 |
| COc1cc(OC)cc([C@H]2C[C@@H](C)OC(=O)c3cc4ccccn4c32)c1 (racemic) | resazurin | 72 h | 52.4 |
| CCc1c2c(nc3ccc(OC(=O)N4CCC(N5CCCCC5)CC4)cc13)-c1cc3c(c(=O)n1C2)COC(=O)[C@]3(O)CC | SRB | 72 h | 9.3 |
